Experimental data from ChEMBL document CHEMBL3259656, “Discovery of AZD3199, An Inhaled Ultralong Acting β2 Receptor Agonist with Rapid Onset of Action” (ACS Med Chem Lett, 2014).
One block for each compound: values may come before it. The source made the active and inactive calls. The calls are words filed in the database; no cut-off is given here.

Key:
[1] = molecular target: Beta-2 adrenergic receptor (Homo sapiens, UniProt P07550); assay: Agonist activity at human beta-2 adrenergic receptor expressed in human H292 cells assessed as accumulation of intracellular cAMP after 1 hr by AlphaScreen assay; type: functional, cell-based
Beta-2 adrenergic receptor, sequence (P07550 whole entry): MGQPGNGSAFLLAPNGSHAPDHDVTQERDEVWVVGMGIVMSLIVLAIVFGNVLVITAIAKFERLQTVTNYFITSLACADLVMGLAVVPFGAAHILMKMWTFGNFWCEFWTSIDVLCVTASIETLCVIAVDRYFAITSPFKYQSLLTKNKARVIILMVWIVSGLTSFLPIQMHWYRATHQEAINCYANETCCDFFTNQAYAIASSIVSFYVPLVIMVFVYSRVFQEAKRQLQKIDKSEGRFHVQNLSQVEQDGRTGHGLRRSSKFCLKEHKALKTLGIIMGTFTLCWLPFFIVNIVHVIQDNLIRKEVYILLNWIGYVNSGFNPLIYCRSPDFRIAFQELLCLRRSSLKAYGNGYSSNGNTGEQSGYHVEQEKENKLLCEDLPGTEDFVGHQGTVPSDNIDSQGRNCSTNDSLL

D(2) dopamine receptor [2] = molecular target: T1, D(2) dopamine receptor (Homo sapiens, UniProt P14416); assay: Partial agonist activity at human recombinant dopamine D2S receptor expressed in HEK cells by GTPgammaS binding assay; type: functional, cell-based; details: HEK293
T1 sequence (P14416 whole entry): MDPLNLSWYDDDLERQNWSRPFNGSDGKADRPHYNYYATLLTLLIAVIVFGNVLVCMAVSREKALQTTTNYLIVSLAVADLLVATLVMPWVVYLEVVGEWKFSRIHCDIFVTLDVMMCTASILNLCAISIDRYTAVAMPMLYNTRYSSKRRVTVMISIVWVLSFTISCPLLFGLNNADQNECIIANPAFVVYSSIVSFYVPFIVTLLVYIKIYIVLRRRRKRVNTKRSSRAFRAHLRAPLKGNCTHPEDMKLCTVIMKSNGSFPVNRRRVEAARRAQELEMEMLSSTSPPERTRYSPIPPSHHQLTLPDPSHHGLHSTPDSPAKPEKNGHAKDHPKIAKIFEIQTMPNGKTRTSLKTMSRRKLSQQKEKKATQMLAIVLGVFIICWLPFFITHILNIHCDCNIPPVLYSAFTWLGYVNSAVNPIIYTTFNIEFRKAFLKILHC

[3] = molecular target: Beta-2 adrenergic receptor (Rattus norvegicus) (UniProt P10608); assay: Agonist activity at beta-2 adrenergic receptor in rat C6 cells assessed as cAMP accumulation; type: functional, cell-based
Beta-2 adrenergic receptor (Rattus norvegicus), sequence (P10608 whole entry, looked up): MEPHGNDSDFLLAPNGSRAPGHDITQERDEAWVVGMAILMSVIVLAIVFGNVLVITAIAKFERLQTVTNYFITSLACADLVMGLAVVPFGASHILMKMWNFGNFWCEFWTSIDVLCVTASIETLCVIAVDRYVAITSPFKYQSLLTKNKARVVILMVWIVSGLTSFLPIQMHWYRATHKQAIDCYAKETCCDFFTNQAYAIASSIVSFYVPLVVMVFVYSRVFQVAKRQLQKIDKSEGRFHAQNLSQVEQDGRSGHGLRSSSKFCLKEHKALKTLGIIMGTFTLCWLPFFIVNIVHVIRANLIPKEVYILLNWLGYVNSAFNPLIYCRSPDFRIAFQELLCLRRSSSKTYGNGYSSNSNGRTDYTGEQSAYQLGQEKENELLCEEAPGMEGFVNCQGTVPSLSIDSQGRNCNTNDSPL

[4] = molecular target: Beta-2 adrenergic receptor (Rattus norvegicus) (UniProt P10608); assay: Intrinsic activity at beta-2 adrenergic receptor in rat C6 cells; type: cell-based
Oryctolagus cuniculus [5] = species: Oryctolagus cuniculus; assay: Agonist activity at rabbit recombinant beta-2 adrenergic receptor assessed as cAMP accumulation by cell-based assay
[6] = molecular target: Beta-2 adrenergic receptor (Canis lupus familiaris) (UniProt P54833); assay: Agonist activity at dog recombinant beta-2 adrenergic receptor assessed as cAMP accumulation by cell-based assay; type: functional
Beta-2 adrenergic receptor (Canis lupus familiaris), sequence (P54833 whole entry, looked up): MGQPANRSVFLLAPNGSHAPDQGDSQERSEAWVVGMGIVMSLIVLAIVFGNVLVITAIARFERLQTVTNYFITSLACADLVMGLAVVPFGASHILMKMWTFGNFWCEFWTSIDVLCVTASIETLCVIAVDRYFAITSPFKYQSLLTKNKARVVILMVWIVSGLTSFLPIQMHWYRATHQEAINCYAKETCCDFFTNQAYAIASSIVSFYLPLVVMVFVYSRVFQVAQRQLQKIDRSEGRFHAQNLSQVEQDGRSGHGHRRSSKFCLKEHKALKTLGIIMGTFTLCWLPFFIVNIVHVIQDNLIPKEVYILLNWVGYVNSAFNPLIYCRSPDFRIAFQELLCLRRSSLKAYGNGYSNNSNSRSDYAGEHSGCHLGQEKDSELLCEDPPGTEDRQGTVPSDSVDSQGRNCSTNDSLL

[7] = molecular target: Beta-2 adrenergic receptor (Canis lupus familiaris) (UniProt P54833); assay: Intrinsic activity at dog recombinant beta-2 adrenergic receptor
[8] = molecular target: Beta-2 adrenergic receptor (Mus musculus) (UniProt P18762); assay: Agonist activity at mouse recombinant beta-2 adrenergic receptor assessed as cAMP accumulation by cell-based assay; type: functional
Beta-2 adrenergic receptor (Mus musculus), sequence (P18762 whole entry, looked up): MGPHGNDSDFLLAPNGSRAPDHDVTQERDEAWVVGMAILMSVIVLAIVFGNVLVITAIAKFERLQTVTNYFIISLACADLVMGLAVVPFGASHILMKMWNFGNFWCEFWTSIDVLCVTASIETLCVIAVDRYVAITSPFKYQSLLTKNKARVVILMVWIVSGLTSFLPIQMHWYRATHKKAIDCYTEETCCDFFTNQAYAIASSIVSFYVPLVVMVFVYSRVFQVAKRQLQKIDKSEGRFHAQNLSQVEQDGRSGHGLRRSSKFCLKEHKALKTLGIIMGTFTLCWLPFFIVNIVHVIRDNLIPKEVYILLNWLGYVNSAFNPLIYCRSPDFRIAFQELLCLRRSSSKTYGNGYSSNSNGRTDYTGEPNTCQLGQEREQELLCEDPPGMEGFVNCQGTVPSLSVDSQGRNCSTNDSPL

[9] = molecular target: Beta-2 adrenergic receptor (Mus musculus) (UniProt P18762); assay: Intrinsic activity at mouse recombinant beta-2 adrenergic receptor
Oryctolagus cuniculus [10] = species: Oryctolagus cuniculus; assay: Intrinsic activity at rabbit recombinant beta-2 adrenergic receptor
Cavia porcellus [11] = assay: Bronchoprotective activity in guinea pig assessed as inhibition of histamine-induced bronchoconstriction administered intratracheally after 2 hrs; type: functional; details: inhaled or nasal
Cavia porcellus [12] = assay: Bronchoprotective activity in guinea pig assessed as inhibition of histamine-induced bronchoconstriction administered intratracheally after 2 hrs in presence of propanolol; type: functional, organism-based
How it was run: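 In the guinea pig histamine-induced bronchoconstriction model, propranolol was given at 1 mg/kg i.v. to check that the bronchoprotection was mediated through β2 receptors.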

[13] = Intrinsic clearance in rat measured per million cells; type: ADME
[14] = Terminal half life in iv dosed rat; type: ADME, organism-based; details: in vivo, read-out: beta t1/2 (converted)
[15] = Terminal half life in iv dosed guinea pig; type: ADME, organism-based, Cavia porcellus; details: in vivo, read-out: beta t1/2 (converted)
[16] = Terminal half life in iv dosed dog; type: ADME, organism-based, Canis lupus familiaris; details: in vivo, read-out: beta t1/2 (converted)
[17] = Apparent volume of distribution in iv dosed rat; type: ADME, organism-based; details: in vivo, read-out: Vz
[18] = Apparent volume of distribution in iv dosed guinea pig; type: ADME, organism-based, Cavia porcellus; details: in vivo, read-out: Vz
[19] = Apparent volume of distribution in iv dosed dog; type: ADME, organism-based, Canis lupus familiaris; details: in vivo, read-out: Vz
[20] = Oral bioavailability in rat; type: ADME, organism-based; details: in vivo
[21] = Oral bioavailability in dog; type: ADME, organism-based, Canis lupus familiaris; details: in vivo
Cavia porcellus [22] = assay: Bronchoprotective activity in guinea pig assessed as inhibition of histamine-induced bronchoconstriction at ED80 administered intratracheally after 24 hrs relative to control; type: functional
How it was run: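 Guinea pigs received a single intratracheal dose, set from a dose–response in the same histamine-induced bronchoconstriction model. Histamine challenge was given at several times after dosing, and inhibition of bronchoconstriction was measured. Bronchoprotection at 24 h was expressed relative to control animals.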

Cavia porcellus [23] = assay: Toxicity in iv dosed guinea pig assessed as change in plasma potassium level up to 60 mins; type: organism-based; details: in vivo, 1 h
[24] = molecular target: T2, Alpha-1D adrenergic receptor (Homo sapiens) (UniProt P25100); assay: Agonist activity at human recombinant alpha-1D adrenergic receptor expressed in HEK cells assessed as intracellular calcium response; details: HEK293
T2 sequence (whole entry): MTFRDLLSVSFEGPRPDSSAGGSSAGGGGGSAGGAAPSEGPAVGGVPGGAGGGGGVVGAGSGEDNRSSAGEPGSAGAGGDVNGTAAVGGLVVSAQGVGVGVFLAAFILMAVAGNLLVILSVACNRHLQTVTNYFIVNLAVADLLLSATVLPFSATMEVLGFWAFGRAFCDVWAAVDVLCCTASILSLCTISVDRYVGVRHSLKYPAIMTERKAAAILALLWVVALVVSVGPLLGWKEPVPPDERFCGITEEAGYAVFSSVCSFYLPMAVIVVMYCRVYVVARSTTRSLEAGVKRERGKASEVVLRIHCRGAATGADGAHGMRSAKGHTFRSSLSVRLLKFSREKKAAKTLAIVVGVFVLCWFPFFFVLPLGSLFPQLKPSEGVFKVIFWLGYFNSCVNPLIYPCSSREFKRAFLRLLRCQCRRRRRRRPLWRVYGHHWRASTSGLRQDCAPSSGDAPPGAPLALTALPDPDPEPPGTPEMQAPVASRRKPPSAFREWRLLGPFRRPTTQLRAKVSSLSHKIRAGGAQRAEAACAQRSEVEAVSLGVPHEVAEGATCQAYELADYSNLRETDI

D(2) dopamine receptor [25] = molecular target: T1, D(2) dopamine receptor; assay: Agonist activity at human recombinant dopamine D2S receptor expressed in HEK cells by GTPgammaS binding assay; type: functional, HEK293
Cavia porcellus [26] = assay: Bronchoprotective activity in guinea pig assessed as inhibition of histamine-induced bronchoconstriction at ED80 administered intratracheally after 4 to 24 hrs relative to control; type: functional, organism-based
How it was run: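 Guinea pigs received a single intratracheal dose of agonist. Histamine-induced bronchoconstriction was measured at several time points after dosing, up to 24 h. Bronchoprotection was expressed as inhibition relative to control animals.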

[27] = molecular target: Beta-2 adrenergic receptor (Cavia porcellus) (UniProt Q8K4Z4); details: Trachea
Beta-2 adrenergic receptor (Cavia porcellus), sequence (Q8K4Z4 whole entry, looked up): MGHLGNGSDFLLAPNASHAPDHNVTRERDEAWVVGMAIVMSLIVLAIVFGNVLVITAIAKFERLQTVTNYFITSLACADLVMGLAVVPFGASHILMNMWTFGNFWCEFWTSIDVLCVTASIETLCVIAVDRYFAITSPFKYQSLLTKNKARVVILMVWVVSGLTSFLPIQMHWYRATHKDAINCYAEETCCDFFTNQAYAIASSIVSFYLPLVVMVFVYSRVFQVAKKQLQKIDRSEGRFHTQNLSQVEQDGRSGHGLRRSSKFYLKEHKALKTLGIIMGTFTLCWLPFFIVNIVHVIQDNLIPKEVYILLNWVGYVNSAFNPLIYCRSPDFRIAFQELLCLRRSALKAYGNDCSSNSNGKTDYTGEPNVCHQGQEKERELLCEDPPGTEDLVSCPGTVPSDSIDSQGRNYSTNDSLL

EC50 [1]: 6.31 nM
SMILES: CCN(CC)CCN(CCNCCc1ccc(O)c2[nH]c(=O)sc12)C(=O)CCOCCc1cccc(Cl)c1

EC50 [1]: 6.31 nM
SMILES: CN(C)CCN(CCNCCc1ccc(O)c2[nH]c(=O)sc12)C(=O)CCOCCc1ccccc1

EC50 [1]: 5.01 nM
SMILES: CC(C)N(C)CCCN(CCNCCc1ccc(O)c2[nH]c(=O)sc12)C(=O)CCOCCc1cccc(Cl)c1

EC50 [1]: 7.94 nM
SMILES: CN(CCCN(CCNCCc1ccc(O)c2[nH]c(=O)sc12)C(=O)CCOCCc1cccc(Cl)c1)C1CC1

EC50 [1]: 10 nM
SMILES: CCN(C)CCCN(CCNCCc1ccc(O)c2[nH]c(=O)sc12)C(=O)CCOCCc1cccc(Cl)c1

EC50 [1]: 15.8 nM
SMILES: CN(C)CCCN(CCNCCc1ccc(O)c2[nH]c(=O)sc12)C(=O)CCOCCc1ccccc1

EC50 [1]: 12.6 nM
SMILES: O=C(CCOCCc1cccc(Cl)c1)N(CCNCCc1ccc(O)c2[nH]c(=O)sc12)CCN1CCCCC1

EC50 [1]: 7.94 nM
SMILES: CCN(CC)CCN(CCNCCc1ccc(O)c2[nH]c(=O)sc12)C(=O)CCOCCc1cccc(OC)c1

Second part, the compound before the results:

SMILES: Br.CCN(CC)CCN(CCNCCc1ccc(O)c2[nH]c(=O)sc12)C(=O)CCOCCc1cccc2ccccc12
Activity (D(2) dopamine receptor [2]): Active
Activity [3]: Active
Activity [4]: Active
Activity (Oryctolagus cuniculus [5]): Active
Activity [6]: Active
Activity [7]: Active
Activity [8]: Active
Activity [9]: Active
Activity (Oryctolagus cuniculus [10]): Active
ED80 (Cavia porcellus [11]): 0.027 mg/kg
Activity (Cavia porcellus [12]): inactive
hepatocyte CLint [13]: 105 µL/min/1e6 cells
half-life [14]: 11 h
half-life [15]: 17 h
half-life [16]: 18 h
Vd [17]: 23 L/kg
Vd [18]: 22 L/kg
Vd [19]: 17 L/kg
bioavailability [20]: < 2%
bioavailability [21]: < 2%
inhibition (INH) (Cavia porcellus [22]): 58%
Activity (Cavia porcellus [23]): Toxic
Activity [24]: inactive

SMILES: NCCCN(CCNCCc1ccc(O)c2[nH]c(=O)sc12)C(=O)CCOCCc1ccccc1
EC50 [1]: 316 nM

SMILES: O=c1[nH]c2c(O)ccc(CCNCCS(=O)(=O)CCCOCCc3ccccc3)c2s1 [SIBENADET]
EC50 (D(2) dopamine receptor [25]): 2 nM

SMILES: CC(C)(C)NCC(O)c1ccc(O)c(CO)c1 (stereo unspecified) [ALBUTEROL]
Activity (Cavia porcellus [23]): Toxic

SMILES: OCc1cc(C(O)CNCCCCCCOCCCCc2ccccc2)ccc1O (stereo unspecified)
inhibition (Cavia porcellus [26]): Active

SMILES: CCc1cc2c(cc1CC)CC(NC[C@H](O)c1ccc(O)c3[nH]c(=O)ccc13)C2
pA50 [27]: 7.7
